# High-throughput results: PubChem, The Scripps Research Institute Molecular Screening Center
# TCR CD3 inh – blocks the human TCR-CD3 interaction | TAMRA-labeled TCR probe fluorescence, biochemical | inhibition, % at 9.4 µM | hit rate 0.37% among 360,000 | AID 651800; in the data active means inhibition above about 19%;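 further: recombinant mutant TCR 2C K166C tagged with TAMRA read by polarization; 0% = receptor in buffer alone and 100% = receptor with positive control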
# rCAG binder – binds r(CAG) RNA repeats; AID 651821; hit rate 1.3% among 370,000; r(CAG) RNA repeat, TO-PRO-1 dye displacement fluorescence; inhibition, % at 3 µM;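 active means inhibition above the plate cutoff, the mean of all test compounds on that plate plus 3 SD, cut at about 35% in these data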;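 further: 0% = DMSO alone and 100% = 100 µM mitoxantrone as full dye displacement; higher means more dye released from RNA so lower well fluorescence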
# HTRA1 inhibitor – blocks human HTRA1 serine peptidase; inhibition, % at 5.96 µM; recombinant HTRA1, FP-rhodamine activity-based probe, fluorescence polarization; hit rate 0.5% among 340,000; Q92743; in the data active means inhibition above about 36%;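 further: 0% = enzyme with DMSO and 100% = wells lacking enzyme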
# PRMT1 FP inh – inhibitors of human PRMT1 | Q99873 | recombinant PRMT1, activity-based probe fluorescence polarization | inhibition, % at 2.79 µM | hit rate 1.3% among 370,000;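 active means inhibition above about 21% made by adding two undisclosed values, limit read from the data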
# SIAE primary – human SIAE inhibition, primary screen; inhibition, % at 9.66 µM; Q9HAT2; hit rate 0.69% among 370,000; SIAE FP-Rh probe binding, fluorescence polarization; AID 1053197;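 active means inhibition above a cutoff: mean of compounds within the control limits plus 3 SD of those, cut at about 17% in these data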;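 further: 0% = plate median of compound wells and 100% = probe without SIAE protein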
# Target sequence (Q9HAT2 whole entry, looked up): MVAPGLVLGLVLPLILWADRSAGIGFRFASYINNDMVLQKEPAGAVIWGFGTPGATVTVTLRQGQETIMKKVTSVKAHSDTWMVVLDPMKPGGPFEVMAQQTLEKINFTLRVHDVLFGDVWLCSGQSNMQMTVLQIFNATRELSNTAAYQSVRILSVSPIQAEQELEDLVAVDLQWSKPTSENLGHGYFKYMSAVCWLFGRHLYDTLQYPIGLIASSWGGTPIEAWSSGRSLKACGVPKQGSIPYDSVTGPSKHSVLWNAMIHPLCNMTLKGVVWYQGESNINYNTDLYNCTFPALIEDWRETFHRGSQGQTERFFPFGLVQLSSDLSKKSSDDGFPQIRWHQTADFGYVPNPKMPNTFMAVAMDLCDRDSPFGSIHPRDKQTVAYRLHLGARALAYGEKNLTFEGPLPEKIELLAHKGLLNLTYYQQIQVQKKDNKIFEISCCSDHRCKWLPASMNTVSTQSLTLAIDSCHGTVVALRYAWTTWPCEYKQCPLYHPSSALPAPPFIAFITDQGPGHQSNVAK
# mABHD4 FP – inhibits mouse alpha/beta hydrolase domain 4; Q8VD66; purified mABHD4, FP-Rh probe fluorescence polarization; inhibition, % at 8.92 µM; hit rate 0.54% among 370,000;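 active means inhibition exceeding the mean over every tested compound plus 3 SD, cut at about 30% in these data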;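 further: 0% = plate median of compound wells and 100% = S159A mutant with DMSO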
#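 system = mouse ABHD4 enzyme, wild type | medium = HEPES pH 7.0, NaCl, Pluronic buffer | also added = FP-Rh probe | incubation = Enzyme–compound pre-incubation 45 min, then probe 60 min, both 25 °C | technique = fluorescence polarization, excitation 525 nm, emission 598 nm, BODIPY TMR filters | controls = S159A mutant high control, sample median low control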
# rCAG binder conf – r(CAG) RNA repeat binding, confirmation | TO-PRO-1 dye displacement fluorescence | hit rate 70% among 4,300 | shares compounds with rCAG binder | inhibition, % at 3 µM;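 active means inhibition above a per-plate cutoff, the mean inhibition of sample wells plus 3 SD, cut at about 35% in these data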;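 further: loss of TO-PRO-1 fluorescence as compound displaces dye from 1x1 AA loop RNA; 0% = DMSO only wells and 100% = 100 µM mitoxantrone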
# dCAG dye counter – counter-screen for rCAG RNA binders: DNA CAG dye complex inhibitors; shares compounds with rCAG binder; d(CAG) DNA oligo TO-PRO-1 dye displacement, fluorescence; inhibition, % at 3 µM; hit rate 94% among 4,300; AID 652068;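 active means inhibition above its plate's cutoff, the mean test-well inhibition plus 3 SD, cut at about 4.8% in these data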;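 further: 0% = DNA dye mix with DMSO and 100% = 100 µM mitoxantrone; hits displace the dye from DNA and so lower well fluorescence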
# DNA CAG DR – disrupts DNA CAG TO-PRO-1 complex in dose response. shares compounds with rCAG binder. DNA CAG/GTC duplex TO-PRO-1 dye displacement fluorescence. IC50, µM. hit rate 20% among 250; in the data active means IC50 below about 10 µM
# An asterisk follows results filed as active; i = inactive; x = no result given. A selection: hits, their analogues and other compounds. The true share with any hit is near 3.5%.
SMILES,TCR CD3 inh,rCAG binder,HTRA1 inhibitor,PRMT1 FP inh,SIAE primary,mABHD4 FP,rCAG binder conf,dCAG dye counter,others
Cc1oc2c(CN3CCCCC3C)c(O)ccc2c(=O)c1-c1ccccc1 (stereo unspecified),-2,-1,0,-8,0,2,x,x,
COc1ccc(CCNS(=O)(=O)c2cccc3nsnc23)cc1OC,4,-2,4,0,-1,5,x,x,
CC(NC(=O)COC(=O)c1cc(NS(=O)(=O)c2ccc(Cl)c([N+](=O)[O-])c2)ccc1O)C1CC2CCC1C2 (stereo unspecified),-1,44*,-41,2,-29,-29,58*,22*,
Cc1cc(/C=N/NC(=O)C(O)(c2ccccc2)c2ccccc2)c(C)n1-c1cccc(C(=O)O)c1,8,41*,3,5,0,22,58*,26*,
O=S(=O)(Nc1cccc2[nH]ncc12)c1cccs1,2,4,0,0,7,3,x,x,
O=C(/C=C/c1ccc(O)c([N+](=O)[O-])c1)c1ccc2ccccc2c1,7,42*,2,-2,-15,21,78*,39*,
Cc1ccc(-c2cc(C(=O)Nc3ccc(S(=O)(=O)Nc4ncccn4)cc3)c3ccccc3n2)cc1,-10,58*,-10,1,-11,-6,64*,20*,
Cc1ccc(/C=C2\SC(=S)N(C3CCS(=O)(=O)C3)C2=O)cc1 (stereo unspecified),-8,2,-1,10,-4,-7,x,x,
CCCCNC(=S)NNC(=O)c1cc(-c2cccnc2)nc2ccccc12,1,43*,-1,2,-9,-1,32,7.7*,
COc1cccc(Nc2nc(-c3sc(NC(=O)c4ccco4)nc3C)cs2)c1,-3,37*,1,4,-10,5,30,17*,
CCCS(=O)(=O)c1c(S(=O)(=O)CCC)c2c(N)cccn2c1C(=O)c1ccccc1,6,43*,8,12,6,8,25,10*,
CCOc1ccc(-n2c(COc3ccc(C)cc3)nnc2SCC(=O)Nc2ccc(F)c(F)c2)cc1,x,7,x,0,-3,-5,x,x,
Cc1noc(NS(=O)(=O)c2ccc(NC(=O)c3ccc(N4C(=O)c5ccccc5C4=O)cc3)cc2)c1C,1,74*,2,1,0,0,59*,26*,
CCn1c2ccccc2c2cc(NC(=O)CSc3nccc(=O)[nH]3)ccc21,2,44*,9,5,12,15,40*,16*,
CCCC/C=C1/[C@H](c2ccc(Cl)cc2)N(Cc2ccc3c(c2)OCO3)C2=N[C@H](c3ccccc3)CC(=O)N21,x,10,x,6,2,1,x,x,
O=C(NCCc1nc2ccccc2n1CCOc1ccc2cccnc2c1)C1CCCCC1,x,x,x,0,-5,1,x,x,
O=C(O)c1cc(-c2cccc(Cl)c2)nc2nc(N3CCCCC3)sc12,-4,46*,-28,1,-15,-15,47*,12*,DNA CAG DR=i
Cc1nc2scc(-c3ccccc3)c2c(=O)n1N,-7,3,6,4,-2,-3,x,x,
CCOC(=O)N1CCN(CC(O)COc2ccccc2C(C)C)CC1 (stereo unspecified),-3,-12,-3,-2,-1,0,x,x,
CCc1ccc(C(=O)NNc2ccc(F)cc2F)cc1,-3,0,-2,4,-2,5,x,x,
COC(=O)[C@]12C[C@H](CC(=O)NCc3ccc(OC)c(OC)c3)C(=O)N(CCc3ccc(OC)c(OC)c3)C1=C[C@H](COCc1ccccc1)O[C@@H]2C,x,2,x,1,5,2,x,x,
O=[N+]([O-])c1ccc2nc(NS(=O)(=O)c3ccc(F)cc3)sc2c1,-1,43*,-22,2,10,0,28,4,
CCOC(=O)CSc1nc(C2CC2)cc(-c2ccc(Cl)cc2)c1C#N,-2,11,-7,7,-11,-1,x,x,
Cc1ccc(C(=O)Nc2ccccc2C(=O)NC(Cc2ccccc2)C(=O)O)cc1 (stereo unspecified),4,43*,-17,3,-6,-23,38*,8.7*,
COc1ccccc1C1CC(c2cccs2)=NN1C(=O)CCC(=O)O (stereo unspecified),-5,6,-2,-2,-5,-7,x,x,
SMILES,TCR CD3 inh,rCAG binder,HTRA1 inhibitor,PRMT1 FP inh,SIAE primary,mABHD4 FP,rCAG binder conf,dCAG dye counter,others
O=C(Nc1cc(S(=O)(=O)N2CCCCC2)ccc1Cl)c1ccccc1NS(=O)(=O)c1ccc(F)cc1,4,89*,-59,-1,-17,-64,89*,65*,
C=CC(C)n1c(Br)nc2c1c(=O)[nH]c(=O)n2C (stereo unspecified),2,-2,3,-5,5,3,x,x,
O=C(NCC(c1cccs1)N1CCOCC1)c1ccccc1NS(=O)(=O)c1ccc(Br)cc1 (stereo unspecified),5,49*,9,-2,4,0,47*,15*,
CCOc1cc(C(=O)Nc2ccc(S(=O)(=O)Nc3onc(C)c3C)cc2)cc(OCC)c1OCC,4,46*,-4,-1,2,-1,52*,20*,
Cc1oc2c(cc(NS(=O)(=O)c3cccs3)c3ccccc32)c1C(=O)OC(C)C,0,37*,-37,2,-6,-12,32,9.5*,
CN(CCc1ccccn1)C(=O)c1cc2ccccn2n1,x,4,x,0,-3,0,x,x,
C[C@@H]1/C=C/CC(=O)N[C@H](c2cccc(Br)c2)[C@H](C)/C=C/CC(=O)N[C@@H]1c1cccc(Br)c1,x,8,x,0,-8,-20,x,x,
CN(C)CCCN(C(=O)CCc1ccccc1)c1nc2c(F)cccc2s1,2,2,0,0,-1,7,x,x,
O=S1(=O)c2ccc(Br)cc2OC[C@@H](Cc2ccccc2)N1Cc1cn(CC2CCCCC2)nn1,x,3,x,-5,9,-6,x,x,
CCc1ccc(-n2cccc2/C=C2/C(=N)N3C(=NC2=O)SN=C3S(C)(=O)=O)cc1,6,94*,-66,2,-58,-136,91*,72*,
O=C(c1cc(-c2ccccc2)on1)N1CCC(Oc2cccnc2)CC1,x,-3,x,-2,1,6,x,x,
O=C(CCN1C(=O)/C(=C\c2ccccc2)SC1=S)NNC(=O)c1cccnc1,2,1,6,-4,-2,-10,x,x,
